Test results from ChEMBL document CHEMBL1153726, “Synthesis and anticancer activity of sclerophytin-inspired hydroisobenzofurans” (Bioorg Med Chem Lett, 2009).

Key:
Format in all cases: functional
UO-31 = assay: Growth inhibition of human UO31 cells at 10 uM after 96 hrs by MTT assay; set-up: scale not given: the % may be the effect or the level left
OVCAR-5 [1] = assay: Growth inhibition of human OVCAR5 cells at 100 nM after 96 hrs by MTT assay; set-up: scale not given: the % may be the effect or the level left
EKVX [2] = assay: Growth inhibition of human EKVX cells at 10 uM after 96 hrs by MTT assay; set-up: scale not given: the % may be the effect or the level left
EKVX [3] = assay: Growth inhibition of human EKVX cells at 1 nM after 96 hrs by MTT assay; set-up: scale not given: the % may be the effect or the level left
NCI-H226 [4] = assay: Growth inhibition of human NCI-H226 cells at 10 uM after 96 hrs by MTT assay; set-up: scale not given: the % may be the effect or the level left
A549 = assay: Growth inhibition of human A549 cells at 1 nM after 96 hrs by MTT assay; set-up: scale not given: the % may be the effect or the level left
SNB-19 = assay: Growth inhibition of human SNB19 cells after 96 hrs by MTT assay; settings: SNB-19, 96 h
Outline: (§1)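 Tested in the NCI 60-cell-line panel in five-dose format; GI50 and LC50 values reported for each cell line.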

OVCAR-8 = assay: Growth inhibition of human OVCAR8 cells after 96 hrs by MTT assay; settings: OVCAR-8, 96 h; outline: as §1
K562 [5] = assay: Growth inhibition of human K562 cells after 96 hrs by MTT assay; settings: K562, 96 h
Outline: (§2)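 Run in the NCI 60 human tumour cell line panel as a five-dose assay. GI50 and LC50 were reported for each cell line.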

MOLT-4 [6] = assay: Growth inhibition of human MOLT4 cells at 10 nM after 96 hrs by MTT assay; set-up: scale not given: the % may be the effect or the level left
COLO 205 [7] = assay: Growth inhibition of human COLO205 cells at 10 uM after 96 hrs by MTT assay; set-up: scale not given: the % may be the effect or the level left
SK-MEL-28 [8] = assay: Growth inhibition of human SK-MEL-28 cells at 1 uM after 96 hrs by MTT assay; set-up: scale not given: the % may be the effect or the level left
OVCAR-3 = assay: Growth inhibition of human OVCAR-3 cells at 10 nM after 96 hrs by MTT assay; set-up: scale not given: the % may be the effect or the level left
SF-295 = assay: Growth inhibition of human SF295 cells at 10 nM after 96 hrs by MTT assay; set-up: scale not given: the % may be the effect or the level left
PC-3 = assay: Growth inhibition of human PC3 cells at 100 nM after 96 hrs by MTT assay; set-up: scale not given: the % may be the effect or the level left
MOLT-4 [9] = assay: Growth inhibition of human MOLT4 cells at 100 nM after 96 hrs by MTT assay; set-up: scale not given: the % may be the effect or the level left
Malme-3M [10] = assay: Growth inhibition of human MALME-3M cells at 10 nM after 96 hrs by MTT assay; set-up: scale not given: the % may be the effect or the level left
OVCAR-4 [11] = assay: Growth inhibition of human OVCAR4 cells at 1 nM after 96 hrs by MTT assay; set-up: scale not given: the % may be the effect or the level left
SR = assay: Growth inhibition of human SR cells at 1 nM after 96 hrs by MTT assay; set-up: scale not given: the % may be the effect or the level left
OVCAR-5 [12] = assay: Growth inhibition of human OVCAR5 cells at 10 uM after 96 hrs by MTT assay; set-up: scale not given: the % may be the effect or the level left
A498 = assay: Growth inhibition of human A498 cells at 1 uM after 96 hrs by MTT assay; set-up: scale not given: the % may be the effect or the level left
OVCAR-4 [13] = assay: Growth inhibition of human OVCAR4 cells at 10 uM after 96 hrs by MTT assay; set-up: scale not given: the % may be the effect or the level left
DU-145 = assay: Growth inhibition of human DU145 cells at 1 nM after 96 hrs by MTT assay; set-up: scale not given: the % may be the effect or the level left
NCI-H23 = assay: Growth inhibition of human NCI-H23 cells at 1 uM after 96 hrs by MTT assay; set-up: scale not given: the % may be the effect or the level left
TK-10 = assay: Growth inhibition of human TK10 cells at 10 uM after 96 hrs by MTT assay; set-up: scale not given: the % may be the effect or the level left
SF-539 = assay: Growth inhibition of human SF539 cells after 96 hrs by MTT assay; settings: SF-539, 96 h; outline: as §1
RXF 393 = assay: Growth inhibition of human RXF393 cells at 10 nM after 96 hrs by MTT assay; set-up: scale not given: the % may be the effect or the level left
BT-549 = assay: Growth inhibition of human BT549 cells at 1 nM after 96 hrs by MTT assay; set-up: scale not given: the % may be the effect or the level left
COLO 205 [14] = assay: Growth inhibition of human COLO205 cells after 96 hrs by MTT assay; settings: COLO 205, 96 h
COLO 205 [15] = assay: Growth inhibition of human COLO205 cells at 100 nM after 96 hrs by MTT assay; set-up: scale not given: the % may be the effect or the level left
UACC-257 = assay: Growth inhibition of human UACC257 cells at 1 nM after 96 hrs by MTT assay; set-up: scale not given: the % may be the effect or the level left
K562 [16] = assay: Growth inhibition of human K562 cells at 1 uM after 96 hrs by MTT assay; set-up: scale not given: the % may be the effect or the level left
SK-MEL-5 = assay: Growth inhibition of human SK-MEL-5 cells at 10 nM after 96 hrs by MTT assay; set-up: scale not given: the % may be the effect or the level left
UACC-62 = assay: Growth inhibition of human UACC62 cells at 1 nM after 96 hrs by MTT assay; set-up: scale not given: the % may be the effect or the level left
MDA-MB-231 [17] = assay: Growth inhibition of human MDA-MB-231 cells after 96 hrs by MTT assay; settings: MDA-MB-231, 96 h; outline: as §2
Malme-3M [18] = assay: Growth inhibition of human MALME-3M cells at 1 nM after 96 hrs by MTT assay; set-up: scale not given: the % may be the effect or the level left
MDA-MB-231 [19] = assay: Growth inhibition of human MDA-MB-231 cells at 100 nM after 96 hrs by MTT assay; set-up: scale not given: the % may be the effect or the level left
NCI-H226 [20] = assay: Growth inhibition of human NCI-H226 cells at 100 nM after 96 hrs by MTT assay; set-up: scale not given: the % may be the effect or the level left
SK-MEL-28 [21] = assay: Growth inhibition of human SK-MEL-28 cells at 100 nM after 96 hrs by MTT assay; set-up: scale not given: the % may be the effect or the level left
M14 = assay: Growth inhibition of human M14 cells at 1 nM after 96 hrs by MTT assay; set-up: scale not given: the % may be the effect or the level left
HOP-62 [22] = assay: Growth inhibition of human HOP62 cells at 1 uM after 96 hrs by MTT assay; set-up: scale not given: the % may be the effect or the level left
SF-268 = assay: Growth inhibition of human SF268 cells at 10 uM after 96 hrs by MTT assay; set-up: scale not given: the % may be the effect or the level left
HOP-62 [23] = assay: Growth inhibition of human HOP62 cells at 1 nM after 96 hrs by MTT assay; set-up: scale not given: the % may be the effect or the level left
[24] = read-out: LC50 (the source's name)
[25] = read-out: Log10GI50 (converted)
[26] = read-out: Log10LC50 (converted)

How did the Activity (UO-31) turn out when `C=C(C)[C@H]1CC=C(C)C2=CO[C@@H](c3ccccc3F)[C@@H]21` was run?
Its Activity is 78.96%.

What about the Activity (OVCAR-5 [1]) of the same molecule?
The Activity was 100%.

And the Activity (EKVX [2])?
The Activity was 102.28%.

What about the Activity (EKVX [3]) of the same molecule?
The Activity was 98%.

And the Activity (NCI-H226 [4])?
The Activity was 98.1%.

And the Activity (A549)?
The Activity was 93%.

And the GI50 (SNB-19; read-out: GI50)?
Its GI50 is 10.7 µM.

What about the CC50 (SNB-19; [24]) of the same molecule?
The CC50 was 47.4 µM.

And the GI50 (SNB-19; [25])?
The GI50 was 10.7 µM.

And the CC50 (SNB-19; [26])?
Its CC50 is 47.9 µM.

And the TGI (SNB-19; read-out: Log10TGI (converted))?
Its TGI is 22.4 µM.

And the TGI (SNB-19; read-out: TGI)?
Its TGI is 22.5 µM.

What about the GI50 (OVCAR-8; read-out: GI50) of the same molecule?
Its GI50 is 11.9 µM.

And the CC50 (OVCAR-8; [24])?
Its CC50 is 79 µM.

And the GI50 (OVCAR-8; [25])?
Its GI50 is 11.7 µM.

What about the CC50 (OVCAR-8; [26]) of the same molecule?
Its CC50 is 79.4 µM.

And the TGI (OVCAR-8; read-out: Log10TGI (converted))?
The TGI was 30.9 µM.

What about the TGI (OVCAR-8; read-out: TGI) of the same molecule?
Its TGI is 30.6 µM.

What about the GI50 (K562 [5]; read-out: GI50) of the same molecule?
The GI50 was 2.04 µM.

And the CC50 (K562 [5]; [24])?
The CC50 was 49.3 µM.

And the GI50 (K562 [5]; [25])?
The GI50 was 2.04 µM.

What about the CC50 (K562 [5]; [26]) of the same molecule?
Its CC50 is 49 µM.

And the TGI (K562 [5]; read-out: Log10TGI (converted))?
The TGI was 13.2 µM.

And the TGI (K562 [5]; read-out: TGI)?
Its TGI is 13.2 µM.

And the Activity (MOLT-4 [6])?
The Activity was 100%.

And the Activity (COLO 205 [7])?
The Activity was 101.29%.

What about the Activity (SK-MEL-28 [8]) of the same molecule?
The Activity was 53%.

What about the Activity (OVCAR-3) of the same molecule?
The Activity was 88%.

And the Activity (SF-295)?
Its Activity is 92%.

What about the Activity (PC-3) of the same molecule?
Its Activity is 70%.

And the Activity (MOLT-4 [9])?
Its Activity is 81%.

And the Activity (Malme-3M [10])?
The Activity was 88%.

What about the Activity (OVCAR-4 [11]) of the same molecule?
Its Activity is 91%.

And the Activity (SR)?
The Activity was 83%.

What about the Activity (OVCAR-5 [12]) of the same molecule?
Its Activity is 100.16%.

And the Activity (A498)?
Its Activity is -16%.

What about the Activity (OVCAR-4 [13]) of the same molecule?
Its Activity is 88.01%.

And the Activity (DU-145)?
The Activity was 88%.

What about the Activity (NCI-H23) of the same molecule?
The Activity was 34%.

And the Activity (TK-10)?
Its Activity is 113.66%.

And the GI50 (SF-539; read-out: GI50)?
The GI50 was 6.82 µM.

What about the CC50 (SF-539; [24]) of the same molecule?
Its CC50 is 44.8 µM.

And the GI50 (SF-539; [25])?
Its GI50 is 6.76 µM.

What about the CC50 (SF-539; [26]) of the same molecule?
The CC50 was 44.7 µM.

And the TGI (SF-539; read-out: Log10TGI (converted))?
The TGI was 20 µM.

And the TGI (SF-539; read-out: TGI)?
Its TGI is 20 µM.

And the Activity (RXF 393)?
Its Activity is 85%.

And the Activity (BT-549)?
The Activity was 97%.

And the GI50 (COLO 205 [14]; read-out: GI50)?
The GI50 was 9.77 µM.

What about the CC50 (COLO 205 [14]; [24]) of the same molecule?
Its CC50 is 46.3 µM.

And the GI50 (COLO 205 [14]; [25])?
Its GI50 is 9.77 µM.

And the CC50 (COLO 205 [14]; [26])?
The CC50 was 46.8 µM.

And the TGI (COLO 205 [14]; read-out: Log10TGI (converted))?
Its TGI is 21.4 µM.

What about the TGI (COLO 205 [14]; read-out: TGI) of the same molecule?
The TGI was 21.5 µM.

And the Activity (COLO 205 [15])?
Its Activity is 92%.

What about the Activity (UACC-257) of the same molecule?
Its Activity is 91%.

And the Activity (K562 [16])?
The Activity was 10%.

And the Activity (SK-MEL-5)?
The Activity was 88%.

What about the Activity (UACC-62) of the same molecule?
The Activity was 88%.

What about the GI50 (MDA-MB-231 [17]; read-out: GI50) of the same molecule?
The GI50 was 6.73 µM.

What about the CC50 (MDA-MB-231 [17]; [24]) of the same molecule?
The CC50 was 55.9 µM.

And the GI50 (MDA-MB-231 [17]; [25])?
The GI50 was 6.76 µM.

What about the CC50 (MDA-MB-231 [17]; [26]) of the same molecule?
Its CC50 is 56.2 µM.

And the TGI (MDA-MB-231 [17]; read-out: Log10TGI (converted))?
Its TGI is 22.4 µM.

And the TGI (MDA-MB-231 [17]; read-out: TGI)?
Its TGI is 22.3 µM.

What about the Activity (Malme-3M [18]) of the same molecule?
The Activity was 97%.

And the Activity (MDA-MB-231 [19])?
The Activity was 81%.

And the Activity (NCI-H226 [20])?
The Activity was 75%.

And the Activity (SK-MEL-28 [21])?
Its Activity is 93%.

And the Activity (M14)?
Its Activity is 97%.

What about the Activity (HOP-62 [22]) of the same molecule?
Its Activity is 51%.

And the Activity (SF-268)?
Its Activity is 105.37%.

And the Activity (HOP-62 [23])?
Its Activity is 95%.
